# Experimental data as given in the RNAGym collection of RNA variant scans (doi:10.1126/science.aae0568).
# Variants at the floor of the assay were thinned out.
# B1: tRNA (parent)
# chain: GUUCCGUUGGCGUAAUGGUAACGCGUCUCCCUCCUAAGGAGAAGACUGCGGGUUCGAGUCCCGUACGGAACG
# Variants of: B1
# Assay: yeast fitness relative to wild type (ratio to wild type); higher = fitter; tRNA-Arg(CCU), competitive growth, 37 C, YPD
# Method in brief: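 The tRNA-Arg(CCU) gene variants were made by chemical synthesis with a 3% per-site mutation rate at 69 sites and inserted at the native genomic locus of Saccharomyces cerevisiae. After pooling, the strains were competed in YPD at 37°C for 24 hours in six parallel replicates. Gene amplicons from the start population and each end population were read by 100-nucleotide paired-end sequencing, and Darwinian fitness relative to wild type was taken from genotype frequency changes. Genotypes needed ≥ 100 starting reads, and estimates < 0.5 were set to 0.5.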
row,Variant,yeast fitness
1,G6C U13C C24G C34U U53C C55G C62A,≤ 0.5
2,U7A A20G C46G G67C A69C,≤ 0.5
3,G6A C27U,0.785
4,G6A U19G A42G,≤ 0.5
5,U7A C46A G68U,≤ 0.5
6,G6C G51A G58A,0.652
7,G6C A15U G23C C31G G41C G48C A69U,0.562
8,G6A U8C A20C C27U,≤ 0.5
9,G6C A36U A65U,≤ 0.5
10,G6A G50A C60A G68U,≤ 0.5
11,G6A G52C A65U G67C,≤ 0.5
12,U7A G10A A37G G41C A42U C46A C61G,0.738
13,G6C A37C G51A G52A U53C C62A,0.561
14,U7A C31U,0.683
15,G6C A14G A20C C31A U64A G67A,≤ 0.5
16,U7A A20C A21G G23A,0.65
17,G6A C34U,0.65
18,U7A C61A,0.603
19,G6C U13G,0.56
20,G6A U8C A42C A45U A57G A70C,≤ 0.5
21,G6A C30G G67C A69G,≤ 0.5
22,U7A A15G C34G,≤ 0.5
23,G6A C24U C49U C61G C66U A69U,≤ 0.5
24,G6C C61G G68A,≤ 0.5

row,Variant,yeast fitness
1,U7A C30U C33U C46U,≤ 0.5
2,G6A C29G A43U,≤ 0.5
3,U7A G10A C60U,0.607
4,G6C C31G C33G U47C G51A C66U,≤ 0.5
5,G6A U26G A36U,≤ 0.5
6,G6A C24U C31A A43C U53C,≤ 0.5
7,U7A A20G G23A U26G C66A,≤ 0.5
8,U7A C34G U53C,0.726
9,G6C A42G A70U,0.548
10,G6C C31A A65G C66U,0.594
11,G6C G10C A69C,0.589
12,G6A G9A C22U C30G,≤ 0.5
13,G6A G44A U59A A69U,≤ 0.5
14,U7A A20G G23A G44A G52C,≤ 0.5
15,G6C U7G U19A C27G U53A,0.612
16,U7A A21C U32C G48C C60A,≤ 0.5
17,G6A U19C A20U C22U C27G,≤ 0.5
18,G6A G9C C24U C30G C31A A43G A65C,≤ 0.5
19,G6A U8C A14U,0.564
20,G6C A20G G52A,≤ 0.5
21,G6A C24U,0.733
22,G6C G23A C34G,≤ 0.5
23,G6C A36U G39A,≤ 0.5
24,G6A C30G C55G,≤ 0.5

row,Variant,yeast fitness
1,G6C C11G C27U A42G,≤ 0.5
2,G6C U16G C27U,≤ 0.5
3,U7A C55A A65C,≤ 0.5
4,G6C A14C C29U C34G C46U C49U C66A G68C,≤ 0.5
5,G6C C33G C34U U64A,0.684
6,G6C G12A G51C C66U,≤ 0.5
7,G6C U8C G58C,0.685
8,G6A C11U A43U C62G C66A A69C,≤ 0.5
9,G6A U64G,0.795
10,G6A U13C A14U C30U A69U,≤ 0.5
11,G6A C22G C33A A36C A43G C55G,≤ 0.5
12,U7A C30G A57U G58A,≤ 0.5
13,G6C A40G C60U C61U,0.513
14,G6C A20C C66G,0.957
15,G6C C11U A21C,0.671
16,U7A A40C C60A,0.543
17,G6A G23C C49G U53G A57G C61U,≤ 0.5
18,U7A A36C,0.512
19,G6A C24U C66U,0.647
20,G6A G17A G38C,0.708
21,G6A U19A U53A C60A A69U,≤ 0.5
22,U7A A42U A45G A57C A69U,≤ 0.5
23,G6C A37G A43C C62U,≤ 0.5
24,G6C C22A U28A U53G,≤ 0.5

row,Variant,yeast fitness
1,G6A U8C U19A U53C,≤ 0.5
2,G6C C46G C62U C66U,0.533
3,G6A C31G A40U,0.688
4,U7A C29U A57C,≤ 0.5
5,G6A C31U U32C G67C,0.593
6,U7A G9C G17C G48A G63A,0.584
7,U7A G10C C22U C27G C61A C62U A65U A69C,≤ 0.5
8,G6A G12C U16C A21U G63C G67A,≤ 0.5
9,U7A C11A G18A C31U C34U U47C C49A G56A A57U,≤ 0.5
10,G6A G17A U32C,≤ 0.5
11,G6C U19G G48C,≤ 0.5
12,G6A C24U C29G C49A,0.575
13,G6A C29G U32C,0.548
14,U7A G9C G17C C29G C33G G41C C66U,≤ 0.5
15,G6A G44A G56A,0.649
16,G6C A36C U64A,0.539
17,G6A C24U C46U,0.764
18,G6C U7C C27U,≤ 0.5
19,U7A A42C,0.775
20,G6C C22G A37U A43G C62G,0.509
21,G6U C27U G56A C61U,≤ 0.5
22,G6C A37G A40U A45C,0.702
23,G6C C34G,0.717
24,U7A G9A U13A A43G G56A,≤ 0.5

row,Variant,yeast fitness
1,U7A C22A C31G U32G A42G G52A,≤ 0.5
2,G6A C29A,0.647
3,G6A G51A C62U,0.643
4,U7A C11G C27U A37C G51C G67U,0.504
5,G6A C62U C66A,0.548
6,U7A A36C G51C G63A,≤ 0.5
7,G6A U13G,0.731
8,G6A C60A,0.515
9,G6C A20U C30G C66U,≤ 0.5
10,G6A C22G A45C G52C A57U A69C,≤ 0.5
11,G6C C11G A14U C22U G44A C55A G63A,≤ 0.5
12,G6A C22G U47A,≤ 0.5
13,G6A C22G A57C C66A,≤ 0.5
14,G6A U19A U53A,≤ 0.5
15,G6C U26C A43C A57G C66U,≤ 0.5
16,G6A C11U A21C U28A C62U,≤ 0.5
17,G6C U32C A36C,≤ 0.5
18,G6C A14U C66U A69C,≤ 0.5
19,G6C C49G,0.776
20,G6C C30A A45G C55G A57U C62G U64C,≤ 0.5
21,U7A A43G,0.679
22,U7A C11U A65U,0.682
23,U7A G10A G41C A42U C46A,≤ 0.5
24,G6A C22G C24U U47A A70C,≤ 0.5

row,Variant,yeast fitness
1,G6C G48C,0.837
2,G6A G39C G63A,≤ 0.5
3,G6C A14C C24U C29A G39C,≤ 0.5
4,G6A G10C C34U A40C,≤ 0.5
5,G6A G48C G58A,0.57
6,G6C C22G,0.761
7,G6C U7A C29A G51C,≤ 0.5
8,G6A C24U C31A A43C G58C U64G,≤ 0.5
9,G6C C11G A21G C29G A40C,≤ 0.5
10,G6C A37C C62A A69C,≤ 0.5
11,G6C C22A G41A G44C C49U,≤ 0.5
12,U7A C29A G50C U54C,≤ 0.5
13,G6C U7G C24U C27A A57G,≤ 0.5
14,G6C C24A C46G,0.59
15,U7A G9C G17C C34A G44A C46U G68A,≤ 0.5
16,G6A G48C,0.884
17,U7A A40G,0.73
18,G6C A37G C60U A65G,≤ 0.5
19,U7A G9C A14G G17C G48A,≤ 0.5
20,G6C A42C C49U C66A,≤ 0.5
21,G6A U13G C55A,≤ 0.5
22,G6A C22A C29U,≤ 0.5
23,G6C C62A,0.798
24,G6A C31U C55U,0.571

row,Variant,yeast fitness
1,G6U A70C,0.813
2,G6A U8A A14C A21U A40G,≤ 0.5
3,U7A A14U U16C A42U,≤ 0.5
4,U7A C24G C29G C30U A40C A65U,0.59
5,G6C G38A,0.84
6,G6A G25A,0.859
7,G6C U47C C61U,0.533
8,G6A C22U C31G,≤ 0.5
9,U7A G10A G41U C49U,0.615
10,G6C A40G,0.767
11,G6C A42U,0.739
12,U7A C29A,0.73
13,U7A A15U A40G,≤ 0.5
14,U7A A20G C31U A57C G67C,≤ 0.5
15,G6C A45G G58A,0.607
16,G6A U13G A42C,0.711
17,U7A G12A C49U C62G,≤ 0.5
18,G6A G17C C31A A36U,0.53
19,U7A A14U A36U G50C U54A G56A C61A,≤ 0.5
20,G6C U13C G50A,≤ 0.5
21,U7A G10A A14G G41C A42U C46A C61G,≤ 0.5
22,G6A C30U A65C A69G A70U,≤ 0.5
23,G6A G39U,0.79
